Results on seven compounds are retold here after ChEMBL document CHEMBL3877325, “Novel salicylanilides from 4,5-dihalogenated salicylic acids: Synthesis, antimicrobial activity and cytotoxicity” (Bioorg Med Chem, 2017).

Values after ≈ are worked out from the molar mass of the structure shown.

Data set [1] can be described thus: Selectivity index, ratio of IC50 for human HepG2 cells to MIC for Mycobacterium tuberculosis H37Rv after 21 days. The note with it: HepG2 cells versus Mycobacterium tuberculosis H37Rv, read-out: Selectivity Index. Format: toxicity, cell-based. In a few lines:
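HepG2 cells (passages 33-37) seeded at 1 × 10^4 per well and treated next day with 0.1–100 µM in triplicate. After 24 h at 37 °C, 5% CO2, MTS reagent added for 2 h and absorbance read at 490 nm. IC50 taken from viability relative to untreated control, then divided by the 21-day H37Rv MIC.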

Data set [2] concerns Mycobacterium kansasii. Description: Antimycobacterial activity against Mycobacterium kansasii isolate 235/80 after 7 days by micromethod. In kind it is functional. The note with it: isolate 235/80, 168 h. In a few lines:
(§1)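 MIC in Šula's semisynthetic medium at 37 °C, read after 7, 14 and 21 days. Inoculum is strain dilution 10^-4; 235/80 is a collection strain and 6509/96 a clinical isolate. Compounds are added as DMSO solutions at 500, 250, 125, 62.5, 32, 16, 8, 4, 2, 1 and 0.5 µM. INH (in sterile water) and PAS are the reference drugs.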

The test system of data set [3] is Mycobacterium tuberculosis. Description: Antimycobacterial activity against Mycobacterium tuberculosis H37Rv My 331/88 after 14 days by micromethod. Format: functional. The note with it: H37Rv My 331/88, 336 h. In short, it runs like this:
(§2)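 MIC micromethod in Šula's semisynthetic medium at 37 °C, read after 14 and 21 days. Compounds added as DMSO solutions at 500 down to 0.5 µM (twofold-type series: 500, 250, 125, 62.5, 32, 16, 8, 4, 2, 1, 0.5 µM). Isoniazid standard given in sterile water.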

Data set [4] has as its system Mycobacterium kansasii. Description: Antimycobacterial activity against Mycobacterium kansasii isolate 235/80 after 14 days by micromethod. The following applies: isolate 235/80, 336 h. In kind it is functional. In a few lines: as §1
Data set [5] concerns Mycobacterium kansasii. Description: Antimycobacterial activity against Mycobacterium kansasii isolate 235/80 after 21 days by micromethod. In kind it is functional. The following applies: isolate 235/80, 504 h. In a few lines:
as §1

Data set [6] concerns Mycobacterium avium. Description: Antimycobacterial activity against Mycobacterium avium My 330/80 after 21 days by micromethod. Format: functional. The following applies: My 330/80, 504 h. In short, it runs like this: (§3)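 M. avium My 330/80 (collection strain) inoculated at 10^-5 dilution into Šula's semisynthetic medium. Compounds added from DMSO solutions at 500, 250, 125, 62.5, 32, 16, 8, 4, 2, 1 and 0.5 µM. MIC determined by micromethod at 37 °C, read after 14 and 21 days.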

In data set [7] the test system is Mycobacterium tuberculosis. Description: Antimycobacterial activity against Mycobacterium tuberculosis H37Rv My 331/88 after 21 days by micromethod. Format: functional. The following applies: H37Rv My 331/88, 504 h. In a few lines: as §2
Data set [8] has as its system Mycobacterium kansasii. Description: Antimycobacterial activity against Mycobacterium kansasii isolate 6509/96 after 21 days by micromethod. The note with it: isolate 6509/96, 504 h. Format: functional. In short, it runs like this: as §1
Data set [9] can be described thus: Cytotoxicity against human HepG2 cells assessed as reduction in cell viability after 24 hrs by MTS assay. Format: toxicity, cell-based. In short, it runs like this:
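HepG2 cells (passages 33-37) are grown in MEM with 10% FBS, L-glutamine and non-essential amino acids. They are seeded at 1 × 10^4 cells/well and treated next day with 0.1-100 µM in triplicate for 24 h at 37 °C, 5% CO2. MTS reagent is added for 2 h and A490 read.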

The test system of data set [10] is Mycobacterium avium. Description: Antimycobacterial activity against Mycobacterium avium My 330/80 after 14 days by micromethod. Format: functional. The note with it: My 330/80, 336 h. In a few lines:
as §3

Data set [11] deals with Mycobacterium kansasii. Description: Antimycobacterial activity against Mycobacterium kansasii isolate 6509/96 after 7 days by micromethod. In kind it is functional. The following applies: isolate 6509/96, 168 h. In short, it runs like this: as §1
Data set [12] concerns Mycobacterium kansasii. Description: Antimycobacterial activity against Mycobacterium kansasii isolate 6509/96 after 14 days by micromethod. Format: functional. The note with it: isolate 6509/96, 336 h. In a few lines:
as §1

Regarding `O=C(Nc1ccc(C(F)(F)F)cc1)c1cc(Cl)c(Cl)cc1O`, in data set [1], the selectivity ratio at 504 h turned out to be 4.94. In addition, the minimal inhibitory concentration (MIC) in [2] was determined as 4 µM (≈ 1.4 µg/mL); in data set [3] it was 2 µM (≈ 0.7 µg/mL); in data set [4] it was 8 µM (≈ 2.8 µg/mL); in data set [5] it was 8 µM (≈ 2.8 µg/mL); in data set [6] it was 62.5 µM (≈ 21.9 µg/mL); in [7], 2 µM (≈ 0.7 µg/mL). The MIC came to 8 µM (≈ 2.8 µg/mL) in [8], 62.5 µM (≈ 21.9 µg/mL) in [10], 4 µM (≈ 1.4 µg/mL) in data set [11] and 8 µM (≈ 2.8 µg/mL) in data set [12]. In [9], the IC50 at 24 h is 9.87 µM.
As to `O=C(Nc1ccc(Br)cc1)c1cc(Cl)c(Cl)cc1O`, the selectivity ratio at 504 h in data set [1] came out at 5.35. In addition, the MIC worked out at 8 µM (≈ 2.89 µg/mL) in data set [2]; 2 µM (≈ 0.722 µg/mL) in data set [3]; 8 µM (≈ 2.89 µg/mL) in data set [4]; 8 µM (≈ 2.89 µg/mL) in data set [5]; 32 µM (≈ 11.6 µg/mL) in data set [6]; 4 µM (≈ 1.44 µg/mL) in data set [7]. The minimal inhibitory concentration (MIC) in data set [8] turned out to be 8 µM (≈ 2.89 µg/mL); in data set [10] it was 32 µM (≈ 11.6 µg/mL); in [11], 8 µM (≈ 2.89 µg/mL); in data set [12], 8 µM (≈ 2.89 µg/mL). Also, the IC50 at 24 h in data set [9] was 21.4 µM.
As for `O=C(Nc1ccc(Cl)c(Cl)c1)c1cc(Cl)c(Cl)cc1O`, the selectivity ratio at 504 h in data set [1] came to 6.21. For the same compound, the minimal inhibitory concentration (MIC) worked out at 4 µM (≈ 1.4 µg/mL) in [2]; 2 µM (≈ 0.702 µg/mL) in data set [3]; 8 µM (≈ 2.81 µg/mL) in data set [4]; 8 µM (≈ 2.81 µg/mL) in [5]; 62.5 µM (≈ 21.9 µg/mL) in data set [6]; 2 µM (≈ 0.702 µg/mL) in data set [7]. The MIC came out at 8 µM (≈ 2.81 µg/mL) in data set [8], 62.5 µM (≈ 21.9 µg/mL) in data set [10], 8 µM (≈ 2.81 µg/mL) in data set [11] and 8 µM (≈ 2.81 µg/mL) in data set [12]. In [9], the IC50 at 24 h was found to be 12.4 µM.
Take `O=C(Nc1ccc(Br)cc1)c1cc(Br)c(Br)cc1O`: the selectivity ratio at 504 h in data set [1] was found to be 4.47. Moreover, the minimal inhibitory concentration (MIC) was determined as 4 µM (≈ 1.8 µg/mL) in data set [2]; 4 µM (≈ 1.8 µg/mL) in data set [3]; 8 µM (≈ 3.6 µg/mL) in data set [4]; 8 µM (≈ 3.6 µg/mL) in data set [5]; 32 µM (≈ 14.4 µg/mL) in data set [6]; 4 µM (≈ 1.8 µg/mL) in data set [7]. The minimum inhibitory concentration (MIC) in data set [8] was found to be 8 µM (≈ 3.6 µg/mL); in data set [10], 32 µM (≈ 14.4 µg/mL); in [11], 8 µM (≈ 3.6 µg/mL); in data set [12] it was 8 µM (≈ 3.6 µg/mL). In addition, the IC50 at 24 h in data set [9] came to 17.9 µM.
For the compound `O=C(Nc1ccc(C(F)(F)F)cc1)c1cc(Cl)c(Br)cc1O`, in data set [1], the selectivity ratio at 504 h turned out to be 3.26. In addition, the MIC in data set [2] is 4 µM (≈ 1.58 µg/mL); in [3], 1 µM (≈ 0.395 µg/mL); in data set [4], 4 µM (≈ 1.58 µg/mL); in data set [5] it was 4 µM (≈ 1.58 µg/mL); in [6], 32 µM (≈ 12.6 µg/mL); in data set [7], 2 µM (≈ 0.789 µg/mL). Besides, the MIC in data set [8] came out at 4 µM (≈ 1.58 µg/mL); in [10], 32 µM (≈ 12.6 µg/mL); in data set [11] it was 4 µM (≈ 1.58 µg/mL); in [12], 4 µM (≈ 1.58 µg/mL). In [9], the IC50 at 24 h amounted to 6.52 µM.
Consider `O=C(Nc1cc(C(F)(F)F)cc(C(F)(F)F)c1)c1cc(Cl)c(Cl)cc1O`, for which the selectivity ratio at 504 h in data set [1] amounted to 2.43. Besides, the MIC is 8 µM (≈ 3.34 µg/mL) in data set [2]; 2 µM (≈ 0.836 µg/mL) in data set [3]; 8 µM (≈ 3.34 µg/mL) in data set [4]; 16 µM (≈ 6.69 µg/mL) in data set [5]; 32 µM (≈ 13.4 µg/mL) in data set [6]; 2 µM (≈ 0.836 µg/mL) in data set [7]. Further, the MIC in data set [8] was 16 µM (≈ 6.69 µg/mL); in data set [10], 32 µM (≈ 13.4 µg/mL); in data set [11] it was 8 µM (≈ 3.34 µg/mL); in data set [12] it was 16 µM (≈ 6.69 µg/mL). Besides, the IC50 at 24 h in data set [9] worked out at 4.86 µM.
On to `O=C(Nc1cc(C(F)(F)F)cc(C(F)(F)F)c1)c1cc(Br)ccc1O`, for which, in [1], the selectivity ratio at 504 h came to 3.4. Besides, the MIC in [2] was determined as 4 µM (≈ 1.71 µg/mL); in data set [3], 2 µM (≈ 0.856 µg/mL); in data set [4], 8 µM (≈ 3.43 µg/mL); in data set [5] it was 8 µM (≈ 3.43 µg/mL); in data set [6], 16 µM (≈ 6.85 µg/mL); in data set [7], 2 µM (≈ 0.856 µg/mL). Further, the MIC in data set [8] turned out to be 8 µM (≈ 3.43 µg/mL); in [10], 16 µM (≈ 6.85 µg/mL); in [11], 4 µM (≈ 1.71 µg/mL); in data set [12], 8 µM (≈ 3.43 µg/mL). The IC50 at 24 h in data set [9] came to 7.8 µM.
